{"source": "ChEMBL document CHEMBL5331128", "about": "“Alicyclic Ring Size Variation of 4-Phenyl-2-naphthoic Acid Derivatives as P2Y14 Receptor Antagonists” (J Med Chem, 2023)", "key": {"[1]": {"target": "T1, P2Y purinoceptor 14 (Homo sapiens, UniProt Q15391)", "T1 sequence (Q15391 whole entry)": "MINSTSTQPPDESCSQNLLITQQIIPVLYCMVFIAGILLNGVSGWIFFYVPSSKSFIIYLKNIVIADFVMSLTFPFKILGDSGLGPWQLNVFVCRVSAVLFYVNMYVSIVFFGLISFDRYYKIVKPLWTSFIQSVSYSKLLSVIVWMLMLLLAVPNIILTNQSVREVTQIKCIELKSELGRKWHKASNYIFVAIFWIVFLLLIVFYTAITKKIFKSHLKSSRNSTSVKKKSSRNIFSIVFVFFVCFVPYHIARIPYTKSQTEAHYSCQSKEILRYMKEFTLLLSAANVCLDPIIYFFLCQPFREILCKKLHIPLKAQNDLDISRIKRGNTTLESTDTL", "test": "(§1) Displacement of fluorescent tracer 4-(4-(1-(4-(1-(6-(3-carboxylato-4-(3-iminio-3H-xanthen-9-yl)benzamido)hexyl)-4,5-dihydro-1H-pyrrol-3-yl)butyl)piperidin-1-ium-4-yl)phenyl)-7-(4-(trifluoromethyl)phenyl)-2-naphthoate from human P2Y14R stably expressed in CHO cells by flow cytometry", "assay_type": "cell-based", "how_it_was_run": "(§2)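 Whole-cell competitive binding: CHO cells expressing hP2Y14R (or HEK-293 cells expressing mP2Y14R) incubated with AlexaFluor488-labelled antagonist tracer at 20 nM.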"}, "[2]": {"target": "T1, P2Y purinoceptor 14", "test": "as §1, with “cells assessed as inhibition constant” for “cells”", "assay_type": "cell-based", "how_it_was_run": "as §2"}, "[3]": {"test": "Lipophilicity, log D of compound at pH 7.4 incubated for 20 hrs by HPLC analysis", "assay_type": "physicochemical", "conditions": "buffer"}, "[4]": {"test": "Selectivity ratio, ratio of IC50 for displacement of fluorescent tracer 4-(4-(1-(4-(1-(6-(3-carboxylato-4-(3-iminio-3H-xanthen-9-yl)benzamido)hexyl)-4,5-dihydro-1H-pyrrol-3-yl)butyl)piperidin-1-ium-4-yl)phenyl)-7-(4-(trifluoromethyl)phenyl)-2-naphthoate from mouse P2Y14R stably expressed in human HEK293 cells to IC50 for displacement of fluorescent tracer 4-(4-(1-(4-(1-(6-(3-carboxylato-4-(3-iminio-3H-xanthen-9-yl)benzamido)hexyl)-4,5-dihydro-1H-pyrrol-3-yl)butyl)piperidin-1-ium-4-yl)phenyl)-7-(4-(trifluoromethyl)phenyl)-2-naphthoate from human P2Y14R stably expressed in CHO cells", "assay_type": "cell-based"}, "[5]": {"target": "5-hydroxytryptamine receptor 1B (Homo sapiens, UniProt P28222)", "sequence (P28222 whole entry)": "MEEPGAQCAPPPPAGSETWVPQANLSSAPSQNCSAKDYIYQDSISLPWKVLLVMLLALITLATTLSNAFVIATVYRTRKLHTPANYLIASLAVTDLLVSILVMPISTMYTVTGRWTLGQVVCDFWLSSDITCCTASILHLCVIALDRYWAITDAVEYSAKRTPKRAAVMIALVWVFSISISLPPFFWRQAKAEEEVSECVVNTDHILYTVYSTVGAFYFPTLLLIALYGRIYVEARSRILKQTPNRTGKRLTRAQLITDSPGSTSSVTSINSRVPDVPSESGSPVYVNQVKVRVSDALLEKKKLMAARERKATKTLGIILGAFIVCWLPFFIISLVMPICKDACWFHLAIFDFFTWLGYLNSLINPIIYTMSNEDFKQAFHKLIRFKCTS", "test": "Displacement of [3H]-5-CT from human 5-HT1B receptor assessed as inhibition constant by radioligand displacement assay"}, "[6]": {"test": "Acute toxicity in Wistar rat assessed as mortality at 1 to 10 mg/kg, ip and measured upto 24 hrs", "assay_type": "organism-based", "conditions": "in vivo, dose 1-10 mg/kg", "how_it_was_run": "(§3)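 Male Wistar rats; single dose at 1, 3 or 10 mg/kg i.p., or 0.5 mg/kg i.v. Animals were watched for mortality and morbidity over the experimental period, in the course of a plasma pharmacokinetic study.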"}, "[7]": {"test": "Acute toxicity in Wistar rat assessed as mortality at 0.5 mg/kg, iv and measured upto 24 hrs", "assay_type": "organism-based", "conditions": "in vivo", "how_it_was_run": "as §3"}, "[8]": {"test": "Acute toxicity in Wistar rat assessed as morbidity at 0.5 mg/kg, iv and measured upto 24 hrs", "assay_type": "organism-based", "conditions": "in vivo", "how_it_was_run": "as §3"}, "[9]": {"test": "Half life in Wistar rat at 3 mg/kg, ip and measured upto 24 hrs", "assay_type": "ADME, organism-based", "conditions": "in vivo"}, "[10]": {"test": "Half life in Wistar rat at 10 mg/kg, ip and measured upto 24 hrs", "assay_type": "ADME, organism-based", "conditions": "in vivo"}, "[11]": {"test": "Cmax in Wistar rat plasma at 1 mg/kg, ip and measured upto 24 hrs", "assay_type": "ADME, organism-based", "design": "time < 24 hrs, dose 1 mg/kg, route ip"}, "[12]": {"test": "Cmax in Wistar rat plasma at 10 mg/kg, ip and measured upto 24 hrs", "assay_type": "ADME, organism-based", "design": "time < 24 hrs, dose 10 mg/kg, route ip"}, "[13]": {"target": "T2, Cytochrome P450 1A2 (Homo sapiens, UniProt P05177)", "T2 sequence (P05177 whole entry)": "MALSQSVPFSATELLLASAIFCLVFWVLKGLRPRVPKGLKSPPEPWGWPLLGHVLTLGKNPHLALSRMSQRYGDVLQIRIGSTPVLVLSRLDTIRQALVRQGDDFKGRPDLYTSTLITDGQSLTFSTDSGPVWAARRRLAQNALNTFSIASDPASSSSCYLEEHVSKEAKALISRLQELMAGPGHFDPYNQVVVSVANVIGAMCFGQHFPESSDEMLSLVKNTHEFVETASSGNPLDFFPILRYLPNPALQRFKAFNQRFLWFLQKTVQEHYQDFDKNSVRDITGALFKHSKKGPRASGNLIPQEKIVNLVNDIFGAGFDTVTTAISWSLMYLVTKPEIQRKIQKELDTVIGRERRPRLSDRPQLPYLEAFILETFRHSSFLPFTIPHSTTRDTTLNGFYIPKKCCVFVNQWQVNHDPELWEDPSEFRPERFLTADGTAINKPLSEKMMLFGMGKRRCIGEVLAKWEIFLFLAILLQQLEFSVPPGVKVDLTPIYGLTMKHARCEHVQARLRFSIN", "test": "Inhibition of CYP1A2 (unknown origin)", "assay_type": "ADME"}, "[14]": {"test": "Stability in rat plasma assessed as parent compound remaining at 1 uM and measured at 120 mins by LC-MS/MS analysis", "assay_type": "ADME, cell-free", "conditions": "2 h", "how_it_was_run": "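Plasma from human, rat and mouse; percent parent remaining at 120 min.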"}, "[15]": {"test": "Microsomal stability in mouse liver microsomes assessed as half life", "assay_type": "ADME, Microsome"}, "[16]": {"test": "Solubility of compound in pH 4.0 incubated for 20 hrs by pION method", "assay_type": "physicochemical", "conditions": "buffer, pH 4, 20 h", "how_it_was_run": "(§4)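 pION method: 5 mM DMSO stocks diluted 1:100 into pION buffer at pH 4.0 or 7.4, incubated 20 h. Undissolved material removed by centrifugation at 14,000 rpm for 20 min, then supernatant mixed 1:1 with n-propanol. […] Mean ± SD reported.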"}, "[17]": {"test": "Solubility of compound in pH 7.4 incubated for 20 hrs by pION method", "assay_type": "physicochemical", "conditions": "buffer, pH 7.4, 20 h", "how_it_was_run": "as §4"}, "[18]": {"test_system": "Mus musculus", "test": "Antiallodynic activity in CCI surgery neuropathic pain Hsd:ICR mouse model assessed as reversal of mechano-allodynia by measuring paw withdrawal threshold at 10 micromol/kg,po and measured at 1 hrs by von frey test", "assay_type": "functional, organism-based", "conditions": "dose 10.0 µmol/kg", "how_it_was_run": "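CCI neuropathic pain in adult male CD-1 mice. Single oral gavage dose of 10 μmol/kg on day 7 post-surgery. Vehicle 5% DMSO + 10% (Kolliphor HS 15:DMSO 5:95) in 0.5% methylcellulose, 0.2 mL. Von Frey paw withdrawal threshold on both hindpaws. Mean ± SD; two-way ANOVA with Dunnett's test.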"}, "[19]": {"test_system": "Mus musculus", "test": "Antiallodynic activity in CCI surgery neuropathic pain Hsd:ICR mouse model assessed as reversal of mechano-allodynia by measuring paw withdrawal threshold at 10 micromol/kg,ip and measured upto 5 days by von frey test", "assay_type": "functional, organism-based", "conditions": "dose 10.0 µmol/kg, time <= 5.0 day", "how_it_was_run": "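CCI neuropathic pain in adult male Hsd:ICR (CD-1) mice (20–30 g). Single i.p. injection on day 7 after sciatic nerve constriction, at peak pain. Vehicle 10% (Kolliphor HS 15:DMSO 5:95) in saline, 0.2 mL. Paw withdrawal threshold by von Frey filaments on ipsilateral and contralateral hindpaws. Mean ± SD; two-way ANOVA with Dunnett's test versus day 0 and day 7.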"}, "[20]": {"test_system": "Mus musculus", "test": "Protection against cardiac ischemia/reperfusion induced C57BL/6J mouse injury model assessed as reduction in infarct area by measuring AAR/TTA ratio at 2 mg/kg, sc prior to 0.5 hrs of myocardial ischemia and 48 h of reperfusion (Rvb= […])", "assay_type": "functional", "design": "scale not given: the % may be the effect or the level left", "conditions": "time 48.5 hrs"}, "[21]": {"test_system": "Mus musculus", "test": "Protection against cardiac ischemia/reperfusion induced C57BL/6J mouse injury model assessed as reduction in infarct size at 2 mg/kg, sc prior to 0.5 hrs of myocardial ischemia and 48 h of reperfusion (Rvb= 26.4%)", "assay_type": "functional", "design": "scale not given: the % may be the effect or the level left", "conditions": "time 48.5 hrs"}}, "note": "pIC50, pKi: −log10 of the molar value. Active and inactive are the calls of the source."}
{"compound": "O=C(O)c1cc(-c2ccc([C@]3(O)[C@@H]4CNC[C@H]3C4)cc2)c2ccc(-c3ccc(C(F)(F)F)cc3)cc2c1", "values": [{"measurement": "pIC50", "setting": "[1]", "value": 8.23}, {"measurement": "pKi", "setting": "[2]", "value": 8.46}, {"measurement": "logD at 20 h", "setting": "[3]", "value": 1.2}, {"measurement": "Ratio IC50", "setting": "[4]", "value": 0.811}, {"measurement": "pKi", "setting": "[5]", "value": 5.22}, {"measurement": "Activity", "setting": "[6]", "value": "Non-Toxic"}, {"measurement": "Activity", "setting": "[7]", "value": "Non-Toxic"}, {"measurement": "Activity", "setting": "[8]", "value": "Non-Toxic"}, {"measurement": "t1/2", "setting": "[9]", "value": 4.32, "unit": "h"}, {"measurement": "t1/2", "setting": "[10]", "value": 4.15, "unit": "h"}, {"measurement": "Cmax", "setting": "[11]", "value": 500, "unit": "nM"}, {"measurement": "Cmax", "setting": "[12]", "value": 4000, "unit": "nM"}, {"measurement": "pIC50", "setting": "[13]", "value": "< 4.52"}, {"measurement": "Stability", "setting": "[14]", "value": 81.3, "unit": "%"}, {"measurement": "t1/2", "setting": "[15]", "value": 5.92, "unit": "h"}, {"measurement": "solubility", "setting": "[16]", "value": 7.1, "unit": "µg/mL"}, {"measurement": "solubility", "setting": "[17]", "value": 1.4, "unit": "µg/mL"}, {"measurement": "Activity", "setting": "[18]", "value": "Active"}, {"measurement": "Activity", "setting": "[19]", "value": "Active"}, {"measurement": "Activity", "setting": "[20]", "value": 33.7, "unit": "%"}, {"measurement": "Activity", "setting": "[21]", "value": 31.8, "unit": "%"}]}
